Legend:
Triticum aestivum = test: Toxicity in Triticum aestivum (wheat) plant assessed as inhibition at 150 g/hectare; assay type: organism-based; conditions: in vivo
Summary of the method: (§1)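 For crop selectivity, conventional crop varieties were planted in 12 cm diameter plots and given a postemergence treatment at 150 g ai/ha. Injury was scored as percent inhibition, with 0–10% classed as safe to the crop.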

Brassica napus = test: Toxicity in Brassica napus (oilseed rape) assessed as inhibition at 150 g/hectare; assay type: functional; summary of the method: as §1
Gossypium hirsutum = test: Toxicity in Gossypium hirsutum (cotton) plant assessed as inhibition at 150 g/hectare; assay type: organism-based; conditions: in vivo; summary of the method: as §1
Glycine max = test: Toxicity in Glycine max (soybean) plant assessed as inhibition at 150 g/hectare; assay type: organism-based; conditions: in vivo; summary of the method: as §1
Zea mays = test: Toxicity in Zea mays (maize) plant assessed as inhibition at 150 g/hectare; assay type: organism-based; conditions: in vivo; summary of the method: as §1
Oryza sativa = test: Toxicity in Oryza sativa (rice) plant assessed as inhibition at 150 g/hectare; assay type: organism-based; conditions: in vivo; summary of the method: as §1
Brassica juncea [1] = test: Post-emergence herbicidal activity against Brassica juncea assessed as inhibition at 75 g/hectare by green house assay; assay type: functional
Chenopodium album [2] = test: Post-emergence herbicidal activity against Chenopodium album assessed as inhibition at 75 g/hectare by green house assay; assay type: functional
[3] = tested on: Brassica rapa subsp. oleifera; test: Post-emergence herbicidal activity against Brassica rapa subsp. oleifera assessed as inhibition at 75 g/hectare by green house assay; assay type: functional
Brassica oleracea [4] = test: Post-emergence herbicidal activity against Brassica oleracea assessed as inhibition at 75 g/hectare by green house assay; assay type: functional
Pontederia vaginalis [5] = test: Post-emergence herbicidal activity against Monochoria vaginalis assessed as inhibition at 75 g/hectare by green house assay; assay type: functional
Ammannia baccifera [6] = test: Post-emergence herbicidal activity against Ammannia baccifera assessed as inhibition at 75 g/hectare by green house assay; assay type: functional
Radish [7] = test: Post-emergence herbicidal activity against Raphanus sativus (radish) assessed as inhibition at 75 g/hectare by green house assay; assay type: functional
Ipomoea nil [8] = test: Post-emergence herbicidal activity against Ipomoea nil (Japanese morning glory) assessed as inhibition at 75 g/hectare by green house assay; assay type: functional
[9] = tested on: Brassica rapa subsp. chinensis; test: Post-emergence herbicidal activity against Brassica rapa subsp. chinensis assessed as inhibition at 75 g/hectare by green house assay; assay type: functional
Amaranthus retroflexus [10] = test: Post-emergence herbicidal activity against Amaranthus retroflexus assessed as inhibition at 75 g/hectare by green house assay; assay type: functional
Brassica juncea [11] = test: Post-emergence herbicidal activity against Brassica juncea assessed as inhibition at 150 g/hectare by green house assay; assay type: functional
Chenopodium album [12] = test: Post-emergence herbicidal activity against Chenopodium album assessed as inhibition at 150 g/hectare by green house assay; assay type: functional
[13] = tested on: Brassica rapa subsp. oleifera; test: Post-emergence herbicidal activity against Brassica rapa subsp. oleifera assessed as inhibition at 150 g/hectare by green house assay; assay type: functional
Brassica oleracea [14] = test: Post-emergence herbicidal activity against Brassica oleracea assessed as inhibition at 150 g/hectare by green house assay; assay type: functional
Pontederia vaginalis [15] = test: Post-emergence herbicidal activity against Monochoria vaginalis assessed as inhibition at 150 g/hectare by green house assay; assay type: functional
Ammannia baccifera [16] = test: Post-emergence herbicidal activity against Ammannia baccifera assessed as inhibition at 150 g/hectare by green house assay; assay type: functional
Radish [17] = test: Post-emergence herbicidal activity against Raphanus sativus (radish) assessed as inhibition at 150 g/hectare by green house assay; assay type: functional
Ipomoea nil [18] = test: Post-emergence herbicidal activity against Ipomoea nil (Japanese morning glory) assessed as inhibition at 150 g/hectare by green house assay; assay type: functional
Amaranthus retroflexus [19] = test: Post-emergence herbicidal activity against Amaranthus retroflexus assessed as inhibition at 150 g/hectare by green house assay; assay type: functional
[20] = tested on: Brassica rapa subsp. chinensis; test: Post-emergence herbicidal activity against Brassica rapa subsp. chinensis assessed as inhibition at 150 g/hectare by green house assay; assay type: functional
Eclipta prostrata [21] = test: Post-emergence herbicidal activity against Eclipta prostrata assessed as inhibition at 75 g/hectare treated at two-leaf stage by green house assay; assay type: functional
Summary of the method: (§2)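 Greenhouse postemergence spray of diluted formulation solutions onto broadleaf weeds at the two-leaf stage. Primary screen at 150 g ai/ha, with selected compounds retested at 75 and 37.5 g ai/ha. Abutilon was tested at 150 g ai/ha only. Read-out is percent herbicidal damage relative to an untreated control.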

Eclipta prostrata [22] = test: Post-emergence herbicidal activity against Eclipta prostrata assessed as inhibition at 37.5 g/hectare treated at two-leaf stage by green house assay; assay type: functional; summary of the method: as §2
Amaranthus retroflexus [23] = test: Post-emergence herbicidal activity against Amaranthus retroflexus assessed as inhibition at 37.5 g/hectare treated at two-leaf stage by green house assay; assay type: functional; summary of the method: as §2
Amaranthus retroflexus [24] = test: Post-emergence herbicidal activity against Amaranthus retroflexus assessed as inhibition at 75 g/hectare treated at two-leaf stage by green house assay; assay type: functional; summary of the method: as §2
Brassica juncea [25] = test: Post-emergence herbicidal activity against Brassica juncea assessed as inhibition at 75 g/hectare treated at two-leaf stage by green house assay; assay type: functional; summary of the method: as §2
Brassica juncea [26] = test: Post-emergence herbicidal activity against Brassica juncea assessed as inhibition at 37.5 g/hectare treated at two-leaf stage by green house assay; assay type: functional; summary of the method: as §2
Digitaria sanguinalis [27] = test: Post-emergence herbicidal activity against Digitaria sanguinalis (hairy crabgrass) assessed as inhibition at 75 g/hectare treated at one-leaf stage by green house assay; assay type: functional
Summary of the method: (§3)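 Monocot weeds were sprayed postemergence in the greenhouse at the one-leaf stage with diluted formulation solutions. Primary dose was 150 g ai/ha, with follow-up doses of 75 and 37.5 g ai/ha for selected compounds. Activity is scored as percent herbicidal damage compared with an untreated control.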

Digitaria sanguinalis [28] = test: Post-emergence herbicidal activity against Digitaria sanguinalis (hairy crabgrass) assessed as inhibition at 37.5 g/hectare treated at one-leaf stage by green house assay; assay type: functional; summary of the method: as §3
Setaria viridis [29] = test: Post-emergence herbicidal activity against Setaria viridis (green foxtail) assessed as inhibition at 75 g/hectare treated at one-leaf stage by green house assay; assay type: functional; summary of the method: as §3
Setaria viridis [30] = test: Post-emergence herbicidal activity against Setaria viridis (green foxtail) assessed as inhibition at 37.5 g/hectare treated at one-leaf stage by green house assay; assay type: functional; summary of the method: as §3
Echinochloa crus-galli [31] = test: Post-emergence herbicidal activity against Echinochloa crus-galli (barnyard grass) assessed as inhibition at 75 g/hectare treated at one-leaf stage by green house assay; assay type: functional; summary of the method: as §3
Echinochloa crus-galli [32] = test: Post-emergence herbicidal activity against Echinochloa crus-galli (barnyard grass) assessed as inhibition at 37.5 g/hectare treated at one-leaf stage by green house assay; assay type: functional; summary of the method: as §3
Eclipta prostrata [33] = test: Post-emergence herbicidal activity against Eclipta prostrata assessed as inhibition at 150 g/hectare treated at two-leaf stage by green house assay; assay type: functional; summary of the method: as §2
Amaranthus retroflexus [34] = test: Post-emergence herbicidal activity against Amaranthus retroflexus assessed as inhibition at 150 g/hectare treated at two-leaf stage by green house assay; assay type: functional; summary of the method: as §2
Brassica juncea [35] = test: Post-emergence herbicidal activity against Brassica juncea assessed as inhibition at 150 g/hectare treated at two-leaf stage by green house assay; assay type: functional; summary of the method: as §2
Abutilon theophrasti = test: Post-emergence herbicidal activity against Abutilon theophrasti (velvetleaf) assessed as inhibition at 150 g/hectare treated at two-leaf stage by green house assay; assay type: functional; summary of the method: as §2
Digitaria sanguinalis [36] = test: Post-emergence herbicidal activity against Digitaria sanguinalis (hairy crabgrass) assessed as inhibition at 150 g/hectare treated at one-leaf stage by green house assay; assay type: functional; summary of the method: as §3
Echinochloa crus-galli [37] = test: Post-emergence herbicidal activity against Echinochloa crus-galli (barnyard grass) assessed as inhibition at 150 g/hectare treated at one-leaf stage by green house assay; assay type: functional; summary of the method: as §3
Setaria viridis [38] = test: Post-emergence herbicidal activity against Setaria viridis (green foxtail) assessed as inhibition at 150 g/hectare treated at one-leaf stage by green house assay; assay type: functional; summary of the method: as §3

CC(OC(=O)COc1ccc(Cl)cc1Cl)P1(=O)OCC(C)(C)CO1 (stereo not given)
inhibition (INH) (Triticum aestivum): 0%
inhibition at 150 g/ha (Brassica napus): 40%
inhibition (INH) (Gossypium hirsutum): 30%
inhibition (INH) (Glycine max): 30%
inhibition (INH) (Zea mays): 0%
inhibition (INH) (Oryza sativa): 10%
inhibition at 75 g/ha (Brassica juncea [1]): 95%
inhibition at 75 g/ha (Chenopodium album [2]): 80%
inhibition at 75 g/ha [3]: 90%
inhibition at 75 g/ha (Brassica oleracea [4]): 80%
inhibition at 75 g/ha (Pontederia vaginalis [5]): 100%
inhibition at 75 g/ha (Ammannia baccifera [6]): 100%
inhibition at 75 g/ha (Radish [7]): 90%
inhibition at 75 g/ha (Ipomoea nil [8]): 100%
inhibition at 75 g/ha [9]: 80%
inhibition at 75 g/ha (Amaranthus retroflexus [10]): 75%
inhibition at 150 g/ha (Brassica juncea [11]): 95%
inhibition at 150 g/ha (Chenopodium album [12]): 85%
inhibition at 150 g/ha [13]: 100%
inhibition at 150 g/ha (Brassica oleracea [14]): 90%
inhibition at 150 g/ha (Pontederia vaginalis [15]): 100%
inhibition at 150 g/ha (Ammannia baccifera [16]): 100%
inhibition at 150 g/ha (Radish [17]): 95%
inhibition at 150 g/ha (Ipomoea nil [18]): 100%
inhibition at 150 g/ha (Amaranthus retroflexus [19]): 95%
inhibition at 150 g/ha [20]: 85%
inhibition at 75 g/ha (Eclipta prostrata [21]): 70%
inhibition at 37.5 g/ha (Eclipta prostrata [22]): 50%
inhibition at 37.5 g/ha (Amaranthus retroflexus [23]): 70%
inhibition at 75 g/ha (Amaranthus retroflexus [24]): 75%
inhibition at 75 g/ha (Brassica juncea [25]): 95%
inhibition at 37.5 g/ha (Brassica juncea [26]): 90%
inhibition at 75 g/ha (Digitaria sanguinalis [27]): 0%
inhibition at 37.5 g/ha (Digitaria sanguinalis [28]): 0%
inhibition at 75 g/ha (Setaria viridis [29]): 0%
inhibition at 37.5 g/ha (Setaria viridis [30]): 0%
inhibition at 75 g/ha (Echinochloa crus-galli [31]): 0%
inhibition at 37.5 g/ha (Echinochloa crus-galli [32]): 0%
inhibition at 150 g/ha (Eclipta prostrata [33]): 85%
inhibition at 150 g/ha (Amaranthus retroflexus [34]): 95%
inhibition at 150 g/ha (Brassica juncea [35]): 95%
inhibition at 150 g/ha (Abutilon theophrasti): 95%
inhibition at 150 g/ha (Digitaria sanguinalis [36]): 30%
inhibition at 150 g/ha (Echinochloa crus-galli [37]): 30%
inhibition at 150 g/ha (Setaria viridis [38]): 30%
